Here are results for one molecule from ChEMBL document CHEMBL4376814, “Novel cyclin-dependent kinase 9 (CDK9) inhibitor with suppression of cancer stemness activity against non-small-cell lung cancer” (Eur J Med Chem, 2019).

In assay [1] the test system is Serine/threonine-protein kinase Chk2 (Homo sapiens), O96017 [I157T]. Briefly: Inhibition of recombinant human CHK2 I157T mutant (5 to end residues) at 1 uM using KKKVSRSGLYRSPSMPENLNRPR as substrate measured after 40 mins in presence of [gamma33P]ATP by scintillation counting method relative to control. The gist of the method: (§1)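 Single-point inhibition at 1 µM was measured in the Eurofins KinaseProfiler panel. Values are the mean of two independent experiments.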

For assay [2], the system named is Tyrosine-protein kinase ABL1 (Homo sapiens), P00519 [M351T]. Briefly: Inhibition of human ABL M351T mutant (27 to end residues) at 1 uM using EAIYAAPFAKKK as substrate measured after 40 mins in presence of [gamma33P]ATP by scintillation counting method relative to control. In outline:
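Percent inhibition of kinase activity at a single compound concentration, measured by the outsourced Eurofins KinaseProfiler panel. Values are the mean of two independent experiments.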

Assay [3] has as its target Calcium/calmodulin-dependent protein kinase type 1D (Homo sapiens) (UniProt Q8IU85). Briefly: Inhibition of recombinant full-length human CaMK1delta at 1 uM using calmodulin as substrate measured after 40 mins in presence of [gamma33P]ATP by scintillation counting method relative to control.
For assay [4], the target named is Serine/threonine-protein kinase haspin (Homo sapiens) (UniProt Q8TF76). In words: Inhibition of recombinant human haspin (471 to end residues) at 1 uM using RARTLSFAEPG as substrate measured after 40 mins in presence of [gamma33P]ATP by scintillation counting method relative to control. In outline: as §1
For assay [5], the target named is Serine/threonine-protein kinase VRK1 (Homo sapiens) (UniProt Q99986). Briefly: Inhibition of human VRK1 at 1 uM by radiometric method relative to control.
Assay [6] has as its target Serine/threonine-protein kinase pim-2 (Homo sapiens) (UniProt Q9P1W9). In words: Inhibition of recombinant human Pim-2 (2 to end residues) at 1 uM using RSRHSSYPAGT as substrate measured after 40 mins in presence of [gamma33P]ATP by scintillation counting method relative to control.
Assay [7] deals with Rho-associated protein kinase 1 (Homo sapiens) (UniProt Q13464). In words: Inhibition of recombinant human ROCK1 (17 to 535 residues) at 1 uM using KEAKEKRQEQIAKR as substrate incubated for 40 mins in presence of [gamma-33P]ATP by radiometric assay relative to control. In outline: as §1
The subject of assay [8] is Proto-oncogene tyrosine-protein kinase Src (Homo sapiens), P12931 [T341M]. In words: Inhibition of recombinant full-length human Src T341M mutant at 1 uM using GGEEEEYFELVKKKK as substrate measured after 40 mins in presence of [gamma33P]ATP by scintillation counting method relative to control.
Assay [9] addresses Serine/threonine-protein kinase PRP4 homolog (Homo sapiens) (UniProt Q13523). Briefly: Inhibition of human PRP4 (663 to end residues) at 1 uM using casein as substrate measured after 120 mins in presence of [gamma33P]ATP by scintillation counting method relative to control. The gist of the method: as §1
The target of assay [10] is Casein kinase I isoform delta (Homo sapiens) (UniProt P48730). Briefly: Inhibition of recombinant human CK1delta (1 to 294 residues) at 1 uM using KRRRALS(p)VASLPGL as substrate measured after 40 mins in presence of [gamma33P]ATP by scintillation counting method relative to control.
Assay [11] deals with Serine/threonine-protein kinase D3 (Homo sapiens) (UniProt O94806). In words: Inhibition of recombinant full-length human PKD3 at 1 uM using KKLRRTLSVA as substrate measured after 40 mins in presence of [gamma33P]ATP by scintillation counting method relative to control.
Assay [12] deals with RAF proto-oncogene serine/threonine-protein kinase (Homo sapiens), P04049 [Y340D,Y341D]. Briefly: Inhibition of recombinant human c-RAF Y340D/Y341D double mutant ([…]) at 1 uM using inactive MEK1 as substrate measured after 40 mins in presence of [gamma33P]ATP by scintillation counting method relative to control.
Assay [13] has as its target Misshapen-like kinase 1 (Homo sapiens) (UniProt Q8N4C8). Briefly: Inhibition of recombinant human MINK (1 to 310 recombinant) at 1 uM using myelin basic protein as substrate measured after 40 mins in presence of [gamma33P]ATP by scintillation counting method relative to control.
In assay [14] the target is CDK7/Cyclin H/MNAT1 (Homo sapiens) (UniProt P51946+P50613+P51948). Briefly: Inhibition of human full length recombinant CDK7/cyclinH/MAT1 at 1 uM using peptide as substrate incubated for 40 mins in presence of [gamma-33P]ATP at by radiometric assay relative to control. The format is protein-complex assay.
The target in assay [15] is Cyclin-dependent kinase 13/Cyclin-K (Homo sapiens) (UniProt Q14004+O75909). In words: Inhibition of human full length recombinant CDK13/cyclinK at 1 uM using RSRSRSRSRSRSRSR as substrate incubated for 120 mins in presence of [gamma-33P]ATP at by radiometric assay relative to control. The format is protein-complex assay.
Assay [16] addresses DNA-dependent protein kinase catalytic subunit (Homo sapiens) (UniProt P78527). In words: Inhibition of recombinant full-length human DNA-PK at 1 uM using GST-cMyc-p53 as substrate measured after 40 mins by fluorescence assay relative to control.
Assay [17] addresses Serine/threonine-protein kinase 17A (Homo sapiens) (UniProt Q9UEE5). Briefly: Inhibition of recombinant full-length human DRAK1 at 1 uM using KKLNRTLSFAEPG as substrate measured after 40 mins in presence of [gamma33P]ATP by scintillation counting method relative to control.
The next assay concerns NCI-H1299. In words: Antitumour activity against human H1299 cells xenografted in po dosed Balb/c mouse assessed as inhibition of tumour growth after 21 days by digital caliper method. The format is functional, organism-based. The gist of the method: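 Female nude mice, 6-8 weeks old, injected subcutaneously with 1×10^6 H1299 cells (100 µL of a 1×10^7/mL suspension in serum-free medium). At 100-120 mm3, randomized into groups of 5. Dosed orally each day for 21 days with drug dissolved in DMSO, or with vehicle. Caliper measurements and body weight taken every other day. Volume = short²×long×0.5. Growth inhibition based on change in volume relative to vehicle. Tumours weighed at the end.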
On the technique in general: In xenograft studies the graft and the host belong to different species.

For assay [18], the target named is Death-associated protein kinase 2 (Homo sapiens) (UniProt Q9UIK4). In words: Inhibition of recombinant full-length human DAPK2 at 1 uM using calmodulin as substrate measured after 40 mins in presence of [gamma33P]ATP by scintillation counting method relative to control.
The target of assay [19] is Tyrosine-protein kinase BTK (Homo sapiens) (UniProt Q06187). In words: Inhibition of full-length recombinant human BTK at 1 uM using KVEKIGEGTYGVVYK as substrate measured after 40 mins in presence of [gamma33P]ATP by scintillation counting method relative to control. In outline: as §1
The subject of assay [20] is RAC-gamma serine/threonine-protein kinase (Homo sapiens), Q9Y243 [S472D]. Briefly: Inhibition of recombinant human pkb-gamma S472D mutant (117 to end residues) S472D mutant at 1 uM using GRPRTSSFAEGKK as substrate measured after 40 mins in presence of [gamma33P]ATP by scintillation counting method relative to control.

Casein kinase I isoform delta (Homo sapiens), sequence (P48730 whole entry, looked up, the tested form may be a part, canonical isoform): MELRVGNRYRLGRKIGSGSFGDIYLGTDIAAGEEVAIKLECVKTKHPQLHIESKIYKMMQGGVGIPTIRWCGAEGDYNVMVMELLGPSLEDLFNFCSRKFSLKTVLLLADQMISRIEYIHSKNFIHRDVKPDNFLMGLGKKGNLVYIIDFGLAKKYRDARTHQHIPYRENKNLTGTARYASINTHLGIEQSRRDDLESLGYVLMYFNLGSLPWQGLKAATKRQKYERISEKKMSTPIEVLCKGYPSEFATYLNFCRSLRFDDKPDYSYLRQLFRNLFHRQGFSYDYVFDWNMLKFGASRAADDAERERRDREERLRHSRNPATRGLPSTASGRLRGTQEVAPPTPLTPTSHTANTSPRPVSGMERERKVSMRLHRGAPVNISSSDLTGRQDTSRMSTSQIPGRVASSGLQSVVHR
Proto-oncogene tyrosine-protein kinase Src (Homo sapiens), P12931 [T341M], sequence (P12931 whole entry T341M, looked up): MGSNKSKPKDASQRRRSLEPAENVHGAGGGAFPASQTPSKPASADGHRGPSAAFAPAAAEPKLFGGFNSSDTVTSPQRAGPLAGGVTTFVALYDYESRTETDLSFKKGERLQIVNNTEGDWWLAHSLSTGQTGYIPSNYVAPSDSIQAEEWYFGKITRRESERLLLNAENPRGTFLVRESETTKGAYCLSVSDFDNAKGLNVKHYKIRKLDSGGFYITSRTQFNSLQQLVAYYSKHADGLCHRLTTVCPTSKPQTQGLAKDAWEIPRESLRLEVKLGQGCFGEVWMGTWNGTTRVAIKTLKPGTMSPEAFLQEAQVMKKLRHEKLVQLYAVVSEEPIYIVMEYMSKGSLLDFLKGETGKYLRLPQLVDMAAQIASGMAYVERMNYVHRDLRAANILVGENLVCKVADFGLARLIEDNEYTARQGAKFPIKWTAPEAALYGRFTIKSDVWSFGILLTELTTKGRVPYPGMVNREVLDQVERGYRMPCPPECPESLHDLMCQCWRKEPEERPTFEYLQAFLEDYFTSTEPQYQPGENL
RAC-gamma serine/threonine-protein kinase (Homo sapiens), Q9Y243 [S472D], sequence (Q9Y243 whole entry S472D): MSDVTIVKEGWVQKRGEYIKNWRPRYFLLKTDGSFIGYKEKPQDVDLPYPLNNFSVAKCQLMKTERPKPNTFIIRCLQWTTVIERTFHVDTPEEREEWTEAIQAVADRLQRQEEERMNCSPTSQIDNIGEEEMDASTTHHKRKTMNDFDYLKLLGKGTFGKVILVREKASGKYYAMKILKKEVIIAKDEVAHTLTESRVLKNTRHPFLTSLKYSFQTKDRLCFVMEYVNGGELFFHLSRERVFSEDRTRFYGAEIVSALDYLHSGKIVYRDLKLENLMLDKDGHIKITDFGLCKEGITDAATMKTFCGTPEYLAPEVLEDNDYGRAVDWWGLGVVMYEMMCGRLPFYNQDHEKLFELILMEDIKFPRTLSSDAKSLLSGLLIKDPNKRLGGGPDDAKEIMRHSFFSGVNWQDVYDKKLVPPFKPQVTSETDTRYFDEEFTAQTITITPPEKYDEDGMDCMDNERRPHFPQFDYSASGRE
Serine/threonine-protein kinase 17A (Homo sapiens), sequence (Q9UEE5 whole entry): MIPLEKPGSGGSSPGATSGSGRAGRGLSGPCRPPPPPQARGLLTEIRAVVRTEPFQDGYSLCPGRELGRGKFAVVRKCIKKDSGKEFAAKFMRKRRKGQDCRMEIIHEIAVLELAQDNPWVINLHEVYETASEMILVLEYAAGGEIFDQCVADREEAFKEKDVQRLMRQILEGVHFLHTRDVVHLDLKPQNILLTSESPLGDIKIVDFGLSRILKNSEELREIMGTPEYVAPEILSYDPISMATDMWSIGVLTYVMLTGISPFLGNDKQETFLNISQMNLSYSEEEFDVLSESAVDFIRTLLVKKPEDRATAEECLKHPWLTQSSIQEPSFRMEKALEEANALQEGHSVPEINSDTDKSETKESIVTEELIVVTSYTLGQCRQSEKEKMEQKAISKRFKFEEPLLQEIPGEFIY
Serine/threonine-protein kinase VRK1 (Homo sapiens), sequence (Q99986 whole entry): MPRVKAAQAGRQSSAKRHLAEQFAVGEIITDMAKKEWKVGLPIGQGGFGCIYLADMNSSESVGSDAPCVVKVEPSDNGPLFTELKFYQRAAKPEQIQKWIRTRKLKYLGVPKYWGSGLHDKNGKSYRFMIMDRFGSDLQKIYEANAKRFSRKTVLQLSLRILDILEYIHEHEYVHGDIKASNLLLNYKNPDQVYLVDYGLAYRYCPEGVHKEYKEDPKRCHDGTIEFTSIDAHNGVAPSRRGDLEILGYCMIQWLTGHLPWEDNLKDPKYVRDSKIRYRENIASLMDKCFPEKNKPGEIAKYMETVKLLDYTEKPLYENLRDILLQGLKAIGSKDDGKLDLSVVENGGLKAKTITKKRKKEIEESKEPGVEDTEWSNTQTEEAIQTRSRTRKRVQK
RAF proto-oncogene serine/threonine-protein kinase (Homo sapiens), P04049 [Y340D,Y341D], sequence (P04049 whole entry Y340D/Y341D): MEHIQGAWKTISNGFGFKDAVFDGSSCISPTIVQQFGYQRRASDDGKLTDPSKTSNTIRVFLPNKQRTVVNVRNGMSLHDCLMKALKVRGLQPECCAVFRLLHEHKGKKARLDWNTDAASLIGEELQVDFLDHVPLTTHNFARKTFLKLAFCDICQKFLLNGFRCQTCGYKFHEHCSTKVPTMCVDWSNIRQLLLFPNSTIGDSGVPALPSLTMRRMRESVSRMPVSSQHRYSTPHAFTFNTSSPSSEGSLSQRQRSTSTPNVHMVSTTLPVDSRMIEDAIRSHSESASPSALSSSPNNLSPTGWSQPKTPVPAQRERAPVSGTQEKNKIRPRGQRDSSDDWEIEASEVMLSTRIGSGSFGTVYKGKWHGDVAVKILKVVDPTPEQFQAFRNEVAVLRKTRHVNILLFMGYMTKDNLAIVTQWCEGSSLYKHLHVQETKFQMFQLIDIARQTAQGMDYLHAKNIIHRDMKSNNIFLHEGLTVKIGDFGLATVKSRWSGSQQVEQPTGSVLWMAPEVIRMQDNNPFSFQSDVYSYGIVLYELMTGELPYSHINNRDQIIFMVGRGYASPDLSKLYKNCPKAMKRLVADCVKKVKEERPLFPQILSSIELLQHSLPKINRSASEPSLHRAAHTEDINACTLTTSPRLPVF
Tyrosine-protein kinase BTK (Homo sapiens), sequence (Q06187 whole entry): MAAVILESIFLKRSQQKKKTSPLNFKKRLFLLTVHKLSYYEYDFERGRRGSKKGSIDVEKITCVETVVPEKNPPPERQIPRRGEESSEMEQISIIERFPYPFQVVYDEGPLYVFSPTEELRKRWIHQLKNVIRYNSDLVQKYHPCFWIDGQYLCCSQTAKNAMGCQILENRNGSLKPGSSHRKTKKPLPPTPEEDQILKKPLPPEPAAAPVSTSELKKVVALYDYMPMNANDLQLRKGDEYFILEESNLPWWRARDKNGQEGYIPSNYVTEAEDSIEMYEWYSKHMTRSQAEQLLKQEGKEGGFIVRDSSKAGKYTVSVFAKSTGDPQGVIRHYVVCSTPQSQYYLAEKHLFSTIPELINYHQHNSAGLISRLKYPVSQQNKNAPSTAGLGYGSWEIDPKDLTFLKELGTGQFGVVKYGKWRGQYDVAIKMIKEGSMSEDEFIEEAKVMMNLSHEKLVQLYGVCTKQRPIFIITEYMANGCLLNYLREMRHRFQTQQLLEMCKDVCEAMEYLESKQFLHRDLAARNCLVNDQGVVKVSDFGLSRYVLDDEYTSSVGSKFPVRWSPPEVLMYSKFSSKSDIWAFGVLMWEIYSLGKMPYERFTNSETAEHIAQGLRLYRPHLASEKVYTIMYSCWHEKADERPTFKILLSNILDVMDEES
Serine/threonine-protein kinase D3 (Homo sapiens), sequence (O94806 whole entry): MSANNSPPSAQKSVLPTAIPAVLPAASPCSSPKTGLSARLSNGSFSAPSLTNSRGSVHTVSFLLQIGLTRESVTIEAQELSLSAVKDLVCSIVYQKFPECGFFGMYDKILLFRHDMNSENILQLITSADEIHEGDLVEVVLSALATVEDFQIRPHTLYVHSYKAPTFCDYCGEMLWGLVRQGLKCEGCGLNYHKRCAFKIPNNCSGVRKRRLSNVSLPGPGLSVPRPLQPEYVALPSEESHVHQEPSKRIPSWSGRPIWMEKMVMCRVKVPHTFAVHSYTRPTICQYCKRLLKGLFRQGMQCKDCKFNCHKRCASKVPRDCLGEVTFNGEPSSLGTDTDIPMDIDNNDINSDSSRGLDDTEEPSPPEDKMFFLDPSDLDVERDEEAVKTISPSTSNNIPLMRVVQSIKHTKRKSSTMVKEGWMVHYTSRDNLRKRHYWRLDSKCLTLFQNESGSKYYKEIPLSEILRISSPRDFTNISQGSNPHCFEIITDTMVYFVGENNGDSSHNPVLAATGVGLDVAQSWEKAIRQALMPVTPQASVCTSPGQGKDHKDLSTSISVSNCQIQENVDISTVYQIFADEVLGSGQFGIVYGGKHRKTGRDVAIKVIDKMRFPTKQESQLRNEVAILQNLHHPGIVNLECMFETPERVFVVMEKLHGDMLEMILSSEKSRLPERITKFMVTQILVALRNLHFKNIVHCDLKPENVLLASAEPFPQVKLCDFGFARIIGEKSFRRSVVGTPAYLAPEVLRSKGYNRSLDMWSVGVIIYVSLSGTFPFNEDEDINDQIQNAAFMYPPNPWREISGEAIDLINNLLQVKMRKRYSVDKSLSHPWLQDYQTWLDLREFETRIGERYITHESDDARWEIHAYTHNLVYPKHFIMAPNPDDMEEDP
Death-associated protein kinase 2 (Homo sapiens), sequence (Q9UIK4 whole entry, looked up): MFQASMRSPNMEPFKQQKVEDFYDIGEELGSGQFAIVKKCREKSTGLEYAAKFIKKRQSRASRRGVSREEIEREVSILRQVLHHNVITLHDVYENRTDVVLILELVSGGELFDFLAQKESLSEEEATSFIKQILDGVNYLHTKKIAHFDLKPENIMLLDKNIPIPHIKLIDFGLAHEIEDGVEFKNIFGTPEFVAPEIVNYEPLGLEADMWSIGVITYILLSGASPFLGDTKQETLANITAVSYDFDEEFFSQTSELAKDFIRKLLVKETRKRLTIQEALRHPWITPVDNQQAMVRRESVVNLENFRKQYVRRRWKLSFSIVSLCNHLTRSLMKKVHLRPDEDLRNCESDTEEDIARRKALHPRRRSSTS

For `CN(C)C(=O)c1cc2cnc(Nc3ccc(NC(=O)CCCCCCCN=C=S)cc3)nc2n1C1CCCC1`, the inhibition in [1] was 43%; in [2], 49%; in assay [3] it was 3%; in assay [4], 11%; in [5], 0%; in assay [6] it was -1%. Further, the inhibition in [7] is 11%; in [8] it was 20%; in assay [9], 1%; in assay [10] it was -2%; in [11], 15%; in assay [12] it was 33%. Moreover, the inhibition was 39% in [13]; 55% in assay [14]; 26% in assay [15]; 9% in assay [16]; 22% in assay [17]; -8% in assay [18]. For the same molecule, the results for the inhibition in assay [19] and in assay [20] were 96% and 10%, respectively. Moreover, the TGI entry in the assay on NCI-H1299 is “Dose-dependent effect”.

A word on the inhibition: it is the relative decrease from the control value, in per cent.
